Calls of active or inactive are those of the source. No cut-off for these calls is given here.
Assays:
[1] = system: Trypanosoma cruzi; assay: Antitrypanosomal activity against Trypanosoma cruzi Arequipa trypomastigotes infected in BALB/c mouse assessed as reduction in mouse mortality measured during acute phase (days 0 to 40 post infection) at 50 to 100 mg/kg, po dosed on alternating days (7 to 15 days post infection); type: functional, organism-based; conditions: dose 50-100 mg/kg
[2] = system: Trypanosoma cruzi; assay: Antitrypanosomal activity against Trypanosoma cruzi Arequipa trypomastigotes infected in BALB/c mouse assessed as reduction in splenomegaly by measuring weight percent of spleens […] at 50 mg/kg, po dosed on alternating days (7 to 15 days post infection) by PCR analysis (reference value: 1.603%); type: functional; set-up: scale not given: the % may be the effect or the level left
[3] = system: Trypanosoma cruzi; assay: (§1) Antitrypanosomal activity against Trypanosoma cruzi Arequipa trypomastigotes infected in BALB/c mouse assessed as reduction in parasitemia level in heart measured during acute phase (days 0 to 40 post infection) at 100 mg/kg, po dosed on alternating days (7 to 15 days post infection) by PCR analysis; type: functional, organism-based
[4] = system: Trypanosoma cruzi; assay: Antitrypanosomal activity against Trypanosoma cruzi Arequipa trypomastigotes infected in BALB/c mouse assessed as parasitemia re-activation level measured during chronic phase ( day 90 post infection) at 100 mg/kg, po dosed on alternating days (7 to 15 days post infection) relative to acute phase infection (reference value: […]%); type: functional
[5] = system: Trypanosoma cruzi; assay: Antitrypanosomal activity against Trypanosoma cruzi SN3 trypomastigote froms infected in mouse blood incubated for 24 hrs by Neubauer chamber based assay; type: functional, organism-based
Procedure, shortened: (§2)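 Mouse blood taken at peak parasitemia (day 7) was diluted with uninfected blood to 4×10^6 trypomastigotes/mL, then 1:2 in RPMI 1640. Drugs from DMSO stocks were added at 1, 10, 25, 50 and 100 µM and incubated 24 h at 4–8 °C. Parasites were counted in a Neubauer chamber in triplicate. IC50 was calculated versus control.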

[6] = system: Trypanosoma cruzi; assay: Antitrypanosomal activity against Trypanosoma cruzi Arequipa epimastigote forms incubated for 72 hrs by hemocytometry; type: functional, organism-based
Procedure, shortened: (§3)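 Epimastigotes grown in MTL medium with 10% inactivated FBS at 28 °C. Compounds were dissolved in DMSO (0.01% v/v) and added at 0.1–100 µM for 72 h. Parasites were counted in a Neubauer chamber. IC50 (50% growth inhibition) was derived by linear regression of Kc values. Values are averages of four determinations.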

[7] = system: Trypanosoma cruzi; assay: Antitrypanosomal activity against Trypanosoma cruzi Arequipa amastigote forms infected in African green monkey Vero cells incubated for 72 hrs by Giemsa staining based micrscopy; type: functional, organism-based
Procedure, shortened: (§4)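 Vero cells (RPMI, 10% inactivated FBS, 37 °C, 5% CO2) were seeded at 1×10^4/well on coverslips and cultured 2 days. They were infected 24 h with metacyclic forms at 10:1. After washing off free parasites, drugs were added at 0.1–100 µM for 72 h. Slides were methanol-fixed and Giemsa-stained; amastigotes were counted in 200 host cells versus untreated. IC50 was calculated.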

[8] = system: Trypanosoma cruzi; assay: Antitrypanosomal activity against Trypanosoma cruzi infected in African green monkey Vero cells assessed as reduction in number of amastigotes per infected cell measured up to 10 days by Giemsa staining based hemocytometry; type: functional; conditions: time day <=10
Procedure, shortened: (§5)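 Vero cells infected with metacyclic forms (10:1) were exposed to one concentration per compound immediately after infection for 12 h at 37 °C, 5% CO2. After washing, cultures were kept 10 days with fresh medium every 48 h. Every 48 h, % infected cells and amastigotes per infected cell (200 Giemsa-stained cells) and medium trypomastigotes (Neubauer) were scored. Means of three experiments.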

[9] = system: Trypanosoma cruzi; assay: Antitrypanosomal activity against Trypanosoma cruzi Arequipa trypomastigote froms infected in mouse blood incubated for 24 hrs by Neubauer chamber based assay; type: functional, organism-based; procedure, shortened: as §2
[10] = system: Trypanosoma cruzi; assay: as §1, with “muscle” for “heart”; type: functional, organism-based
[11] = system: Trypanosoma cruzi; assay: Antitrypanosomal activity against Trypanosoma cruzi SN3 amastigote forms infected in African green monkey Vero cells incubated for 72 hrs by Giemsa staining based micrscopy; type: functional, organism-based; procedure, shortened: as §4
[12] = system: Trypanosoma cruzi; assay: Antitrypanosomal activity against Trypanosoma cruzi Tulahuen trypomastigote froms infected in mouse blood incubated for 24 hrs by Neubauer chamber based assay; type: functional, organism-based; procedure, shortened: as §2
[13] = target: T1, Superoxide dismutase [Cu-Zn] (Homo sapiens, UniProt P00441); assay: Inhibition of human erythrocyte CuZn-SOD at 100 uM by NBT dye based spectrophotometry
Procedure, shortened: (§6)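 Fe-SOD source: Arequipa epimastigote homogenate (STE buffer pH 7.8, sonication, centrifugation, supernatant; protein by Bradford); CuZn-SOD was commercial human erythrocyte enzyme. Activity was measured as NBT reduction by superoxide in 50 mM potassium phosphate pH 7.8, with compounds at 5 concentrations (1–100 µM). A560 was read before and after 10 min under lamp light with stirring. Three rate determinations; Newman–Keuls test.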

[14] = system: Trypanosoma cruzi; assay: Antitrypanosomal activity against Trypanosoma cruzi Arequipa trypomastigotes infected in BALB/c mouse assessed as reduction in parasitemia measured during acute phase (days 0 to 40 post infection) at 50 to 100 mg/kg, po dosed on alternating days (7 to 15 days post infection); type: functional, organism-based; conditions: dose 50-100 mg/kg
Procedure, shortened: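 Female BALB/c mice (8–10 weeks, 25–30 g; groups of six) were infected i.p. with 5×10^5 Arequipa blood trypomastigotes. Dosing was oral, 50 or 100 mg/kg/day, on 5 alternating days (days 7–15 pi), alongside untreated and reference-drug groups. Parasitemia was counted in 5 µL mandibular-vein blood by Neubauer chamber through day 40 pi. Data are means ± SD of six mice.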

[15] = system: Vero; assay: Cytotoxicity in African green monkey Vero cells incubated for 72 hrs; type: cell-based; conditions: Chlorocebus sabaeus
[16] = system: Trypanosoma cruzi; assay: Antitrypanosomal activity against Trypanosoma cruzi Tulahuen amastigote forms infected in African green monkey Vero cells incubated for 72 hrs by Giemsa staining based micrscopy; type: functional, organism-based; procedure, shortened: as §4
[17] = system: Trypanosoma cruzi; assay: as §1, with “adipose tissue” for “heart”; type: functional, organism-based
[18] = system: Trypanosoma cruzi; assay: Antitrypanosomal activity against Trypanosoma cruzi infected in African green monkey Vero cells assessed as reduction in infection rate measured up to 10 days by Giemsa staining based hemocytometry; type: functional; conditions: time day <=10; procedure, shortened: as §5
[19] = system: Trypanosoma cruzi; assay: as §1, with “bone marrow” for “heart”; type: functional, organism-based
[20] = system: Trypanosoma cruzi; assay: as §1, with “infection) at 50 to 100 mg/kg,” for “infection) at 100 mg/kg,”; type: functional, organism-based; conditions: dose 50-100 mg/kg
[21] = system: Trypanosoma cruzi; assay: Antitrypanosomal activity against Trypanosoma cruzi Tulahuen epimastigote forms incubated for 72 hrs by hemocytometry; type: functional, organism-based; procedure, shortened: as §3
[22] = system: Trypanosoma cruzi; assay: Antitrypanosomal activity against Trypanosoma cruzi Arequipa trypomastigotes infected in BALB/c mouse assessed as reduction in splenomegaly by measuring weight percent of spleens […] at 100 mg/kg, po dosed on alternating days (7 to 15 days post infection) by PCR analysis (reference value: 1.603%); type: functional
[23] = system: Trypanosoma cruzi; assay: Inhibition of Trypanosoma cruzi Arequipa Fe-SOD at <50 uM by NBT dye based spectrophotometry; conditions: dose microM <50; procedure, shortened: as §6
[24] = system: Trypanosoma cruzi; assay: Antitrypanosomal activity against Trypanosoma cruzi infected in African green monkey Vero cells assessed as reduction in number of trypomastigotes measured up to 10 days by Giemsa staining based hemocytometry; type: functional; conditions: time day <=10; procedure, shortened: as §5
[25] = system: Trypanosoma cruzi; assay: as §1, with “stomach” for “heart”; type: functional, organism-based
[26] = system: Trypanosoma cruzi; assay: Antitrypanosomal activity against Trypanosoma cruzi Arequipa trypomastigotes infected in BALB/c mouse assessed as reduction in parasitemia level in lung measured during acute phase (days 0 to 40 post infection) at 100 mg/kg, po dosed on alternating days (7 to 15 days post infection) by PCR analysis; type: functional, organism-based
[27] = system: Trypanosoma cruzi; assay: Antitrypanosomal activity against Trypanosoma cruzi SN3 epimastigote forms incubated for 72 hrs by hemocytometry; type: functional, organism-based; conditions: SN3, 72 h; procedure, shortened: as §3
[28] = Inhibition of Trypanosoma cruzi Arequipa Fe-SOD by NBT dye based spectrophotometry; procedure, shortened: as §6
[29] = system: Trypanosoma cruzi; assay: Antitrypanosomal activity against Trypanosoma cruzi Arequipa trypomastigotes infected in BALB/c mouse assessed as reduction in parasitemia level in brain measured during acute phase (days 0 to 40 post infection) at 100 mg/kg, po dosed on alternating days (7 to 15 days post infection) by PCR analysis; type: functional, organism-based
[30] = system: Trypanosoma cruzi; assay: as §1, with “esophagus” for “heart”; type: functional, organism-based
[31] = target: T1, Superoxide dismutase [Cu-Zn]; assay: Inhibition of human erythrocyte CuZn-SOD by NBT dye based spectrophotometry; procedure, shortened: as §6
[32] = target: T1, Superoxide dismutase [Cu-Zn]; assay: Inhibition of human erythrocyte CuZn-SOD at 50 uM by NBT dye based spectrophotometry; procedure, shortened: as §6
[33] = system: Trypanosoma cruzi; assay: Inhibition of Trypanosoma cruzi Arequipa Fe-SOD at 50 uM by NBT dye based spectrophotometry; procedure, shortened: as §6
[34] = Selectivity index, ratio of IC50 for cytotoxicity in African green monkey Vero cells to IC50 for antitrypanosomal activity against Trypanosoma cruzi […] epimastigote forms
[35] = Selectivity index, ratio of IC50 for cytotoxicity in African green monkey Vero cells to IC50 for antitrypanosomal activity against Trypanosoma cruzi […] amastigote forms; type: toxicity, cell-based; conditions: read-out: Ratio IC50

T1 sequence (P00441 whole entry): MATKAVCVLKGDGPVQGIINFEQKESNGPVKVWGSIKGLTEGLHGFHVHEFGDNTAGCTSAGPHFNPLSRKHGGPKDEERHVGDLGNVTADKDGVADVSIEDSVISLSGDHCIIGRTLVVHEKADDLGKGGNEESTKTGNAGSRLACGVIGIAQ

| Compound | Activity [1] | Activity [2] [%] | Activity [3] | Activity [4] [%] | IC50 [5] [µM] | IC50 [6] [µM] | IC50 [7] [µM] | inhibition (INH) [8] [%] | IC50 [9] [µM] | Activity [10] | IC50 [11] [µM] | IC50 [12] [µM] | Activity [14] | IC50 [15] [µM] | IC50 [16] [µM] | inhibition (INH) [18] [%] | IC50 [21] [µM] | Spleen weight percent [22] [%] | inhibition (INH) [24] [%] | IC50 [27] [µM] | further results |
| --- | --- | --- | --- | --- | --- | --- | --- | --- | --- | --- | --- | --- | --- | --- | --- | --- | --- | --- | --- | --- | --- |
| O=C(CCN1CCN(c2ccc([N+](=O)[O-])cc2C(F)(F)F)CC1)c1csc2ccccc12 | Active | 1.171 | Active | 0 | 33 | 26 | 10.8 | 74 | 20.3 | Active | 72.9 | 2.5 | Active | 2850 | 22.8 | 76 | 50.3 | 0.892 | 64 | 179 | inhibition [13]: inactive; Activity [17]: Active; Activity [19]: Active; Activity [20]: Active; inhibition [23]: 100%; Activity [25]: Active; Activity [26]: Active; IC50 [28]: 71.1 µM; Activity [29]: Active; Activity [30]: Active |
| O=C(CCN1CCN(c2ccc([N+](=O)[O-])cc2)CC1)c1csc2ccccc12 | Active | 1.174 | Active | 0 | 18.6 | 77.7 | 11.7 | 45 | 35.9 | Active | 20.7 | 0.5 | Active | 1710 | 19.8 | 59 | 35.5 | 0.729 | 59 | 41.4 | IC50 [31]: 46.6 µM; inhibition [32]: 100%; Activity [17]: Active; inhibition [33]: 100%; Activity [19]: Active; Activity [20]: Active; Activity [25]: Active; Activity [26]: Active; IC50 [28]: 7.8 µM; Activity [29]: Active; Activity [30]: Active |
| O=C(Cn1ccnc1[N+](=O)[O-])NCc1ccccc1 [BENZNIDAZOLE] | Active |  |  |  | 6.2 |  | 23.7 | 30 | 12.6 |  |  | 12.8 | Active |  | 21.7 | 22 |  | 0.837 | 20 |  |  |
| O=C(CCN1CCN(c2cccc(C(F)(F)F)c2)CC1)c1ccsc1 |  |  |  |  | 4.6 | 28 | 18.6 |  | 26.8 |  | 5.7 | 22.3 |  | 4.8 | 20.2 |  | 28 |  |  | 12.8 | selectivity ratio [34]: 1; selectivity ratio [35]: 1 |
| O=C(CCN1CCN(c2ccc([N+](=O)[O-])cc2)CC1)c1csc2ccc(F)cc12 |  |  |  |  | 4.1 | 36.6 | 19.8 |  | 43.3 |  | 16.3 | 52.4 |  | 554 | 8.8 |  | 48.1 |  |  | 39.4 |  |
| O=C(CCN1CCN(c2ccc(F)cc2)CC1)c1ccc2ccccc2c1 |  |  |  |  | 10.7 | 49 | 23.9 |  | 24.6 |  | 12.4 | 25.5 |  | 103 | 20.3 |  | 27.6 |  |  | 24.1 |  |

Reference: ChEMBL document CHEMBL4680103, “In Vitro and in Vivo Anti-Trypanosoma cruzi Activity of New Arylamine Mannich Base-Type Derivatives” (J Med Chem, 2016)
